A selection: hits, their analogues and other compounds. The true share with any hit is near 2.9%.
DENV2 CPE: DENV2-induced cell death inhibition | actives 1.7% (n = 350,000) | DENV2-infected cells, cytopathic effect rescue, plate reader | CPE inhibition, % at 9.99 µM | AID 651640; in the data active means CPE inhibition above about 20%, passing the limit was not always enough; inconclusive means no clear call, values can overlap the other calls; tested in BHK-21 cells;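 further: 0% = median of neutral control wells and 100% = median of positive control wells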
SIRT5 block: blocks human SIRT5 desuccinylation of peptide. Q9NXA8. Purified SirT5, succinyl-peptide AMC, trypsin-coupled fluorescence. actives 1.1% (n = 330,000). inhibition, % at 15 µM; in the data active means inhibition above about 15%; inconclusive means no clear call, values can overlap the other calls
Target sequence (Q9NXA8 whole entry, looked up): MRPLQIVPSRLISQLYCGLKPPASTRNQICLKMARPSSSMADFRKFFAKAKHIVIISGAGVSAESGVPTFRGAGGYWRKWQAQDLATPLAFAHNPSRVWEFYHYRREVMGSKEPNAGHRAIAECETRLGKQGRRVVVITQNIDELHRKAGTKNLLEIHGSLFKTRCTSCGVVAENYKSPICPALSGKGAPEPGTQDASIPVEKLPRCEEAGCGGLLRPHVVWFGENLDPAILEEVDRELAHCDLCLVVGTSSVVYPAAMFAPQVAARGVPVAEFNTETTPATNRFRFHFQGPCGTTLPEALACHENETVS
S100A4 MyoIIA: S100A4-myosin IIA interaction inhibition; P26447; S100A4/TAMRA-MyoIIA peptide fluorescence polarization; inhibition, % at 10.7 µM; actives 0.14% (n = 360,000);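 active means mean inhibition of at least 70% across replicates, with every replicate also reaching that level; inconclusive means mean inhibition reaches 70% but some replicates fall short; inactive means mean inhibition below 70%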
Target sequence (P26447 whole entry, looked up): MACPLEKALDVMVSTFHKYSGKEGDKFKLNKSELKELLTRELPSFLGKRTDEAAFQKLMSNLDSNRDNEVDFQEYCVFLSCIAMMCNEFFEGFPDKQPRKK
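assay system = human S100A4 monomer with TAMRA-labelled myosin IIA peptide | also added = labelled myosin peptide probe, 5 nM | incubation = 5 min between mix addition and reading | control set = DMSO and TFP controls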
CAL PDZ FP-1: human CAL PDZ-peptide interaction inhibition | Q9HD26 | purified CAL PDZ, TMR-peptide fluorescence polarization, 1 h | inhibition, % at 20 µM | actives 0.02% (n = 330,000) | AID 504414;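 active means highest replicate inhibition of at least 40%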;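 further: plate controls were DMSO neutral control wells for no effect and unlabeled competitor peptide control wells for full effect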
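material = purified tagged CAL PDZ domain construct (CerCALP) | compound dosing = 20 µM, one dose | times = 1 h at RT | measured by = fluorescence polarization from S- and P-plane intensities, G-factor corrected | read-out = inhibition from polarization loss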
ERAP1 HTS inh: ERAP1 (human) enzyme inhibition; actives 0.15% (n = 340,000); recombinant ERAP1, Leu-AMC fluorescence, 60 min; Q9NZ08; inhibition, % at 10.7 µM;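 active means mean replicate inhibition of at least 30%, or all replicates individually reaching that 30% level; inactive means mean below 30% and not every replicate reaching it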;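 further: 0% = neutral control wells and 100% = L-leucinethiol positive control wells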
CAL PDZ FP-2: inhibitors of human CAL PDZ peptide binding; actives 0.92% (n = 300,000); inhibition, % at 24.9 µM; purified CAL PDZ, TMR-peptide fluorescence polarization, 1 h; AID 602252;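 active means mean inhibition of at least 30% with at least half of replicates also reaching 30%; inconclusive means no clear call, values can overlap the other calls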;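 further: 0% = DMSO neutral control and 100% = excess unlabeled competitor peptide PRC23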
Numbers without * were called inactive; ? = inconclusive; . = no result shown; ! = not confirmed by another sample.

SMILES	DENV2 CPE	SIRT5 block	S100A4 MyoIIA	CAL PDZ FP-1	ERAP1 HTS inh	CAL PDZ FP-2
Cc1ccc(C(=O)NCCCN2CCOCC2)cc1N1CCCC1=O	.	.	.	.	.	40*
O=C(C[C@@H]1CC[C@H]2[C@@H](COC[C@@H](O)CN2CC2CCCCC2)O1)NCc1ccc(Cl)cc1	-12	6	12	.	0	.
CCC(C(=O)NCCCN1CCN(C)CC1)n1nc(C)c2sc3ccccc3c2c1=O (centres undefined)	-2	-3	-5	-4	-3	-1
COc1ccc(OC)c(NC(=O)C2CCCN(S(=O)(=O)c3cccc4nsnc34)C2)c1 (centres undefined)	.	.	.	1	.	1
Cc1noc(C)c1NC(=O)N(C)C[C@@H]1Oc2ccc(NS(=O)(=O)c3ccccc3)cc2CC(=O)N([C@H](C)CO)C[C@H]1C	4	-1	-11	.	-2	.
Brc1ccc(-n2cnc(-c3ccccc3)c2)cc1	-6	-4	-1	-3	0	51*
C[C@H](CO)N1C[C@H](C)[C@@H](CN(C)Cc2ccc(-c3ccccc3)cc2)Oc2cc(C#CC(C)(C)O)ccc2S1(=O)=O	?	-3	1	.	4	.
Cc1cc(NC(=O)CSc2ccc(-c3cccc([N+](=O)[O-])c3)nn2)no1	-4	-1	-2	0	1	56*
C[C@@H]1CCCCO[C@H](CN(C)S(=O)(=O)c2ccc(Cl)cc2)[C@@H](C)CN([C@@H](C)CO)C(=O)c2cc(NC(=O)c3ccccc3)ccc2O1	-7	-2	10	.	2	.
C[C@H](CO)N1C[C@H](C)[C@H](CN(C)S(C)(=O)=O)Oc2ncc(C#Cc3ccc(C(F)(F)F)cc3)cc2C1=O	-7	1	5	.	0	.
CN1C(=O)c2cc(NC(=O)Cc3cccs3)ccc2OC[C@H]2O[C@@H](CC(=O)NCC3CC3)CC[C@@H]21	2	1	-4	.	0	.
Cc1cc(C)cc(Cn2cc(CN3CC(N4CCN(CCO)CC4)CS3(=O)=O)nn2)c1 (centres undefined)	-2	29*	-6	.	.	.
Cc1noc(C)c1NC(=O)N(C)C[C@@H]1OCCCC[C@H](C)Oc2ccc(NC(=O)c3ccccc3)cc2C(=O)N([C@@H](C)CO)C[C@H]1C	4	-3	16	.	2	.
O=C(c1ccccn1)N1CC(=O)N2[C@H](CO)[C@@H](c3ccc(C#Cc4ccccc4)cc3)[C@H]2C1	3	1	13	.	0	.
C[C@@H]1CN([C@@H](C)CO)C(=O)c2cccc(NS(=O)(=O)c3cn(C)cn3)c2O[C@@H]1CN(C)S(=O)(=O)c1cn(C)cn1	27*	0	-2	.	2	.
O=[N+]([O-])c1ccc(Sc2n[nH]c(-c3ccc(Cl)cc3Cl)n2)nc1	.	.	.	.	.	43*
C[C@H](CO)N1C[C@H](C)[C@H](CN(C)Cc2ccccc2)Oc2ccc(NC(=O)CCCCCC(=O)Nc3ccccc3N)cc2CC1=O	58*	0	-1	.	-1	.
CCCNC(=O)N1CC2(C1)CN(C(=O)CCC)[C@@H](CO)c1[nH]c3cc(OC)ccc3c12	22*	.	.	.	.	.
CCc1ccc(/C=C(\Cl)c2nc3cc(Cl)ccc3c(=O)[nH]2)cc1	.	.	.	-1	.	53*
Cc1nnc(SCC(=O)Nc2ncc3c(n2)CCCC3=O)s1	.	.	.	0	.	-1
O=C(c1cc(S(=O)(=O)N2CCCCC2)ccc1F)N1CCCCC1	1	-3	9	-1	-2	.
COc1ccc(S(=O)(=O)Nc2ccc3c(c2)C(=O)N([C@@H](C)CO)C[C@@H](C)[C@H](CN(C)C(=O)Nc2ccc(F)cc2)OCCCC[C@@H](C)O3)cc1	4	8	-19	.	2	.
Cc1c(C(=O)N(Cc2ccc(F)cc2)C2CCS(=O)(=O)C2)oc2ccccc12 (centres undefined)	5	-1	14	-3	0	-2
Cc1cccc(-c2ccc(C3[C@H]4CNC[C@@H]3N4C(=O)Nc3ccc(F)cc3)cc2)c1 (some centres undefined)	28*!	6	2	.	0	.
C[C@H]1CN([C@@H](C)CO)C(=O)c2cccc(N(C)C)c2O[C@@H]1CN(C)C(=O)NC1CCCCC1	-1	-6	8	.	1	.
